≈ marks a conversion by molar mass, not a printed value.
What was measured:
[1] = target: Tyrosine-protein kinase JAK2 (Homo sapiens, UniProt O60674)
[2] = Antiproliferative activity against human DERL7 cells after 72 hrs by Cell Titer-Glo assay; assay type: functional, cell-based; settings: DERL7, 72 h
[3] = tested on: A2780; test: Antiproliferative activity against human A2780 cells after 72 hrs by Cell Titer-Glo assay; assay type: functional, cell-based; settings: A2780, 72 h
[4] = target: Tyrosine-protein kinase JAK2 (Homo sapiens, UniProt O60674, V617F)
[5] = Solubility of the compound in buffer at pH7; assay type: physicochemical; settings: pH 7
[6] = Cmax in Balb nu/nu mouse at 10 mg/kg, iv; assay type: ADME, organism-based; parameters: dose 10 mg/kg, route intravenous; settings: in vivo
How it was run: (§1)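 Overnight-fasted male Nu/Nu mice, single intravenous dose in 10% Tween 80 in 5% dextrose, three mice. Saphenous vein blood taken at predose, 0.083, 0.5, 1, 6 and 24 h. Plasma obtained by centrifugation at 10,000g, 3 min, 4 °C, stored at -80 °C, then analysed by LC/MS/MS.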

[7] = tested on: Mus musculus; test: (§2) AUC(infinity) in Balb nu/nu mouse at 10 mg/kg, iv; assay type: ADME, organism-based, Plasma; parameters: dose 10 mg/kg, route intravenous, time infinity; settings: in vivo
How it was run: as §1

[8] = Volume of distribution at steady state in Balb nu/nu mouse at 10 mg/kg, iv; assay type: ADME, organism-based; parameters: dose 10 mg/kg, route intravenous; settings: in vivo, read-out: Vdss
How it was run: as §1

[9] = Half life in Balb nu/nu mouse at 10 mg/kg, iv; assay type: ADME, organism-based; parameters: dose 10 mg/kg, route intravenous; settings: in vivo
How it was run: as §1

[10] = Cmax in Balb nu/nu mouse at 10 mg/kg, po; assay type: ADME, organism-based; parameters: dose 10 mg/kg, route oral; settings: in vivo
How it was run: (§3)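 Overnight-fasted male Nu/Nu mice, single oral dose in 0.5% methocel, three mice. Saphenous vein blood taken at predose, 0.083, 0.5, 1, 6 and 24 h. Plasma obtained by centrifugation at 10,000g, 3 min, 4 °C, stored at -80 °C, then analysed by LC/MS/MS.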

[11] = AUC(infinity) in Balb nu/nu mouse at 10 mg/kg, po; assay type: ADME, organism-based; parameters: time infinity, dose 10 mg/kg, route oral; settings: plasma
How it was run: as §3

[12] = Half life in Balb nu/nu mouse at 10 mg/kg, po; assay type: ADME, organism-based; parameters: dose 10 mg/kg, route oral; settings: in vivo
How it was run: as §3

[13] = Oral bioavailability in Balb nu/nu mouse at 10 mg/kg; assay type: ADME, organism-based; settings: in vivo
How it was run: as §3

[14] = as §2; assay type: ADME, organism-based, Plasma; parameters: dose 10 mg/kg, route intravenous, time infinity; settings: Balb nu/nu, plasma
How it was run: as §1

[15] = Clearance in Balb nu/nu mouse at 10 mg/kg, iv; assay type: ADME, organism-based; parameters: dose 10 mg/kg, route intravenous; settings: in vivo
How it was run: as §1

Chain of Tyrosine-protein kinase JAK2 (Homo sapiens, UniProt O60674, V617F) (O60674 whole entry V617F): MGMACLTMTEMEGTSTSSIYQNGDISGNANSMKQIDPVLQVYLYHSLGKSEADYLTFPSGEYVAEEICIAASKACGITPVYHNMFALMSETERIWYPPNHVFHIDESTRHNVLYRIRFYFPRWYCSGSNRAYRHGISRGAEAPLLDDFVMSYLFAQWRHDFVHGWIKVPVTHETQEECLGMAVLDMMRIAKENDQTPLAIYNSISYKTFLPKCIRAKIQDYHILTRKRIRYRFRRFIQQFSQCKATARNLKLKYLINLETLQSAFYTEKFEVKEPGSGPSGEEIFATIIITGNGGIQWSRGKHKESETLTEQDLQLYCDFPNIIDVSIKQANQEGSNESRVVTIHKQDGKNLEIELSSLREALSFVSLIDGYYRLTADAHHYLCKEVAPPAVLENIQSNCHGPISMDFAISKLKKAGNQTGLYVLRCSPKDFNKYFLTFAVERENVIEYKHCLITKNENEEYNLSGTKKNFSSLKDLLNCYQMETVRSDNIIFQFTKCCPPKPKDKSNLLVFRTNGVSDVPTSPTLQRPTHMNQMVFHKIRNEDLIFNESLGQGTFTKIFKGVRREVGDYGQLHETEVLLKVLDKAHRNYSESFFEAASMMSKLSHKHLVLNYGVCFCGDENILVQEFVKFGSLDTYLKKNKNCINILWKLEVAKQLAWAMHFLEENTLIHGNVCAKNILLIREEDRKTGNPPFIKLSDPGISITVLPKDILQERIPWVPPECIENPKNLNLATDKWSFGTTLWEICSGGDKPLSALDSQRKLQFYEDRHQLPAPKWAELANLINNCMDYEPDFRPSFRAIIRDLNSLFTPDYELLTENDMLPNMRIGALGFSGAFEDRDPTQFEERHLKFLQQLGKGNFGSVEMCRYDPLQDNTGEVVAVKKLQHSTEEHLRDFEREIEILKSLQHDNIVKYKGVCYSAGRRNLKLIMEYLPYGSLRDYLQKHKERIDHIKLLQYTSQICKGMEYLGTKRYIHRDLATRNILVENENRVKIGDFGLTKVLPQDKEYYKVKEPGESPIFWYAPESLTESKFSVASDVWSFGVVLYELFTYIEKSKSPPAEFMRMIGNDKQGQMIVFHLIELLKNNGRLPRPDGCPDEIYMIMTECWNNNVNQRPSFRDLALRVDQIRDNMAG
Chain of Tyrosine-protein kinase JAK2 (Homo sapiens, UniProt O60674) (O60674 whole entry): as the sequence (O60674 whole entry V617F) above, with F617V counted along it

| Structure (SMILES) | IC50 [1] [nM] | IC50 [4] [nM] | further results |
| --- | --- | --- | --- |
| NC(=O)c1cc(-c2ccnc(N)n2)[nH]c1-c1cc(Cl)ccc1C(F)(F)F | 53 |  |  |
| CNC(=O)c1cc(-c2ccnc(N)n2)[nH]c1-c1cc(Cl)ccc1C | 35 | 480 | IC50 [2]: 2070 nM; IC50 [3]: 980 nM |
| COc1ccc(Cl)cc1-c1[nH]c(-c2ccnc(N)n2)cc1C(N)=O | 308 |  |  |
| CC(C)c1ccc(Cl)cc1-c1[nH]c(-c2ccnc(N)n2)cc1C(N)=O | 150 |  |  |
| CCc1ccc(Cl)cc1-c1[nH]c(-c2ccnc(N)n2)cc1C(N)=O |  |  | IC50 [2]: 880 nM; IC50 [3]: 2000 nM; solubility [5]: 200 µM (≈ 68.4 µg/mL); Cmax [6]: 4.5 µM; AUC [7]: 2 µM·h; Vd [8]: 1.8 L/kg; half-life [9]: 12 min; Cmax [10]: 0.6 µM; AUC(0-inf) [11]: 0.7 µM·h; half-life [12]: 48 min; bioavailability [13]: 17% |
| CCc1ccc(C(F)(F)F)cc1-c1[nH]c(-c2ccnc(N)n2)cc1C(N)=O |  | 320 | IC50 [2]: 1470 nM; IC50 [3]: 2210 nM; solubility [5]: 182 µM (≈ 68.3 µg/mL); Cmax [6]: 38.9 µM; AUC(0-inf) [14]: 20.7 µM·h; clearance [15]: 21.6 mL/min/kg; Vd [8]: 0.6 L/kg; half-life [9]: 60 min; Cmax [10]: 4.4 µM; AUC(0-inf) [11]: 4.6 µM·h; half-life [12]: 108 min; bioavailability [13]: 24% |
| Cc1ccc(Cl)cc1-c1[nH]c(-c2ccnc(N)n2)cc1C(=O)NCCO | 57 |  |  |
| Cc1ccc(Cl)cc1-c1[nH]c(-c2ccnc(Nc3ccc(N4CCN(C)CC4)cc3)n2)cc1C(N)=O | 59 |  |  |
| Cc1ccc(Cl)cc1-c1c(C(N)=O)cc(-c2ccnc(Nc3ccc(N4CCN(C)CC4)cc3)n2)n1C | 22 | 250 |  |
| NC(=O)c1cc(-c2ccnc(N)n2)[nH]c1-c1cc(OC(F)(F)F)ccc1Cl | 24 | 1100 |  |
| CNCCNC(=O)c1cc(-c2ccnc(N)n2)[nH]c1-c1cc(Cl)ccc1C | 44 | > 3000 |  |
| Cc1ccc(Cl)cc1-c1[nH]c(-c2ccnc(N)n2)cc1C(=O)N(C)C | 3060 |  |  |
| CCNC(=O)c1cc(-c2ccnc(N)n2)[nH]c1-c1cc(Cl)ccc1C | 109 |  |  |
| Cc1ccc(Cl)cc1-c1c(C(N)=O)cc(-c2ccnc(N)n2)n1C | 66 |  |  |
| Cc1ccc(Cl)cc1-c1[nH]c(-c2ccncn2)cc1C(N)=O | 1240 |  |  |
| Cc1ccc(Cl)cc1-c1[nH]c(-c2ccnc(N)n2)cc1C(=O)NCC(C)C | 384 |  |  |
| Cc1ccc(Cl)cc1-c1[nH]c(-c2ccnc(N)n2)cc1C(=O)NC1CCN(C)CC1 | 46 | > 3000 |  |
| COc1ccc(CNc2nccc(-c3cc(C(N)=O)c(-c4cc(Cl)ccc4C)[nH]3)n2)cc1 | 394 |  |  |
| Cc1ccc(C(F)(F)F)cc1-c1[nH]c(-c2ccnc(N)n2)cc1C(N)=O | 10 | 760 | IC50 [2]: 640 nM; IC50 [3]: 440 nM |
| Cc1ccc(Cl)cc1-c1[nH]c(-c2ccnc(N)n2)cc1C(N)=O |  |  | IC50 [2]: 740 nM; IC50 [3]: 380 nM |
| NC(=O)c1cc(-c2ccnc(N)n2)[nH]c1-c1cccc(Cl)c1 | 617 |  |  |
| Cc1ccc(Cl)cc1-c1[nH]c(-c2ccnc(N)n2)cc1C(=O)NCCF | 114 |  |  |
| NC(=O)c1cc(-c2ccnc(N)n2)[nH]c1-c1cc(Cl)ccc1Cl |  | 700 | IC50 [2]: 1660 nM; IC50 [3]: 2460 nM |
| Cc1ccc(Cl)cc1-c1[nH]c(-c2ccnc(N)n2)cc1C(=O)Nc1ccccc1 | 247 |  |  |
| NC(=O)c1cc(-c2ccnc(N)n2)[nH]c1-c1cc(C(F)(F)F)ccc1C(F)(F)F | 21 | 3070 |  |
| NC(=O)c1cc(-c2ccnc(N)n2)[nH]c1-c1ccccc1 | 3200 |  |  |
| Cc1ccccc1-c1[nH]c(-c2ccnc(N)n2)cc1C(N)=O | 695 |  |  |
| Cc1ccc(Cl)cc1-c1[nH]c(-c2ccnc(N)n2)cc1C(=O)NCc1ccccc1 | 154 |  |  |
| NC(=O)c1cc(-c2ccnc(N)n2)[nH]c1-c1ccccc1Cl | 615 |  |  |

Reference: ChEMBL document CHEMBL3352511, “Pyrrole-3-carboxamides as potent and selective JAK2 inhibitors” (Bioorg Med Chem, 2014)
